Measured values published in ChEMBL document CHEMBL4765452, “Discovery of (E)-N-(4-methyl-5-(3-(2-(pyridin-2-yl)vinyl)-1H-indazol-6-yl)thiazol-2-yl)-2-(4-methylpiperazin-1-yl)acetamide (IHMT-TRK-284) as a novel orally available type II TRK kinase inhibitor capable of overcoming multiple resistant mutants” (Eur J Med Chem, 2020).

How the values were obtained:
[1] = biological target: T1, Mast/stem cell growth factor receptor Kit (Homo sapiens, UniProt P10721); assay: Inhibition of TEL fused KIT (unknown origin) transfected in mouse BAF3 cells assessed as growth inhibition after 72 hrs by CCK8 assay; type: cell-based
T1 sequence (P10721 whole entry, the tested form may be a part): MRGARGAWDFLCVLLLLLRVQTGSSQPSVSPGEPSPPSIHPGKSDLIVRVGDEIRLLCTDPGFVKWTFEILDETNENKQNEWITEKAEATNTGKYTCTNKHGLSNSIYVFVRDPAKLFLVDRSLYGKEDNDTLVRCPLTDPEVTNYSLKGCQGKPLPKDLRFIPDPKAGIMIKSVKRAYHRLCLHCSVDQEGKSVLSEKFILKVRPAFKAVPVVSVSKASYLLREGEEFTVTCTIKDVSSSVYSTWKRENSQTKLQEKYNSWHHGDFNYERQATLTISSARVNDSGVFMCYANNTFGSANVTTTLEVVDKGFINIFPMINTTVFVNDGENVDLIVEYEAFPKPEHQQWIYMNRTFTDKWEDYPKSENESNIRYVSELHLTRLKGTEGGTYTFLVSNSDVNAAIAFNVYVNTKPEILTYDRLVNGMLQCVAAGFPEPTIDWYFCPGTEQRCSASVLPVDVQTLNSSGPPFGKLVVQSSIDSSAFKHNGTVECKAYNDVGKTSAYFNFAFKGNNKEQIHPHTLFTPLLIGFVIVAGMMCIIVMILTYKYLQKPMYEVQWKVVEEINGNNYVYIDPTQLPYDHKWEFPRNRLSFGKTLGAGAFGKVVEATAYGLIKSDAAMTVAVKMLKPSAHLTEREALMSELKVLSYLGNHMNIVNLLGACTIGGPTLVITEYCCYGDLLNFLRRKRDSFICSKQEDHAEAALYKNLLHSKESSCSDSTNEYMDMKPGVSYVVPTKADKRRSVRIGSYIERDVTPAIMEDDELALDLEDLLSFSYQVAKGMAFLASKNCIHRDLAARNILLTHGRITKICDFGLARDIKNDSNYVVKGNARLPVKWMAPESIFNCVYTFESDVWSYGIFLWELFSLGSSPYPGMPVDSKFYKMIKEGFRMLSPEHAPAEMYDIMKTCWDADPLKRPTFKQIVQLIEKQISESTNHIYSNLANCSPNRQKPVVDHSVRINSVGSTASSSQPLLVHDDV
Method in brief: (§1)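 TEL-fusion isogenic BaF3 lines were built in-house and grown in RPMI 1640 with 10% FBS and 1% penicillin/streptomycin at 37 °C under 5% CO2. Cells were spun down before use.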

[2] = biological target: T2, Platelet-derived growth factor receptor beta (Homo sapiens, UniProt P09619); assay: Inhibition of TEL fused PDGFRbeta (unknown origin) transfected in mouse BAF3 cells assessed as growth inhibition after 72 hrs by CCK8 assay; type: cell-based; method in brief: as §1
T2 sequence (P09619 whole entry, the tested form may be a part): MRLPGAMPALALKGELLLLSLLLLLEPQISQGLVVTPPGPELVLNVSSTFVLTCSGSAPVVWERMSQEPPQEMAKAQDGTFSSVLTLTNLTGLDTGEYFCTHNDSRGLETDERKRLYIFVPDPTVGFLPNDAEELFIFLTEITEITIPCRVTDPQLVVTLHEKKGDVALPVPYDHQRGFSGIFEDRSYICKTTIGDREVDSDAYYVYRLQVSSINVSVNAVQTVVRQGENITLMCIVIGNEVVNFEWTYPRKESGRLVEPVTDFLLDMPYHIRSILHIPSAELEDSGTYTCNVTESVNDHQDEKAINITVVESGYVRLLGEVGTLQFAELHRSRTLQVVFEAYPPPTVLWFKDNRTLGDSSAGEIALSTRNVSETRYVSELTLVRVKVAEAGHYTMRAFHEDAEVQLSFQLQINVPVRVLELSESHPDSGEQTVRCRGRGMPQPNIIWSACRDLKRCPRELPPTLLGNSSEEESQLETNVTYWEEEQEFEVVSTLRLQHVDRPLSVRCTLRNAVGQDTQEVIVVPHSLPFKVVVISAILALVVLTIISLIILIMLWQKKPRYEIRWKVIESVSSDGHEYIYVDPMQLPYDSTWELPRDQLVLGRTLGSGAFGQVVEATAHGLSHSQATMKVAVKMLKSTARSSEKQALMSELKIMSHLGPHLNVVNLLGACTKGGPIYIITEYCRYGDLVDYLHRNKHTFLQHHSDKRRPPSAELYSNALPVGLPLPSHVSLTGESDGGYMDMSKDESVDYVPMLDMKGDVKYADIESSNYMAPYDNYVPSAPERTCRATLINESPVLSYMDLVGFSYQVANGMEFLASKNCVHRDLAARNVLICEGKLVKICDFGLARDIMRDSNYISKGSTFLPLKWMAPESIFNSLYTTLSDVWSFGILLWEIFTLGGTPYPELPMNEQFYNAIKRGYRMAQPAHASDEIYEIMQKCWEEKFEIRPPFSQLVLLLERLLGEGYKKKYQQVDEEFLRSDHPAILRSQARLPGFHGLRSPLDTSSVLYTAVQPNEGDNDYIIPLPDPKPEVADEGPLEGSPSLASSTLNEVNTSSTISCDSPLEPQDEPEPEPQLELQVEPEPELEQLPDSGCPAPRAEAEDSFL

[3] = biological target: BDNF/NT-3 growth factors receptor (Homo sapiens, UniProt Q16620); assay: Inhibition of TEL fused TRKB (unknown origin) transfected in mouse BAF3 cells assessed as growth inhibition after 72 hrs by CCK8 assay; type: cell-based; method in brief: as §1
BDNF/NT-3 growth factors receptor, sequence (Q16620 32-822 limits assumed): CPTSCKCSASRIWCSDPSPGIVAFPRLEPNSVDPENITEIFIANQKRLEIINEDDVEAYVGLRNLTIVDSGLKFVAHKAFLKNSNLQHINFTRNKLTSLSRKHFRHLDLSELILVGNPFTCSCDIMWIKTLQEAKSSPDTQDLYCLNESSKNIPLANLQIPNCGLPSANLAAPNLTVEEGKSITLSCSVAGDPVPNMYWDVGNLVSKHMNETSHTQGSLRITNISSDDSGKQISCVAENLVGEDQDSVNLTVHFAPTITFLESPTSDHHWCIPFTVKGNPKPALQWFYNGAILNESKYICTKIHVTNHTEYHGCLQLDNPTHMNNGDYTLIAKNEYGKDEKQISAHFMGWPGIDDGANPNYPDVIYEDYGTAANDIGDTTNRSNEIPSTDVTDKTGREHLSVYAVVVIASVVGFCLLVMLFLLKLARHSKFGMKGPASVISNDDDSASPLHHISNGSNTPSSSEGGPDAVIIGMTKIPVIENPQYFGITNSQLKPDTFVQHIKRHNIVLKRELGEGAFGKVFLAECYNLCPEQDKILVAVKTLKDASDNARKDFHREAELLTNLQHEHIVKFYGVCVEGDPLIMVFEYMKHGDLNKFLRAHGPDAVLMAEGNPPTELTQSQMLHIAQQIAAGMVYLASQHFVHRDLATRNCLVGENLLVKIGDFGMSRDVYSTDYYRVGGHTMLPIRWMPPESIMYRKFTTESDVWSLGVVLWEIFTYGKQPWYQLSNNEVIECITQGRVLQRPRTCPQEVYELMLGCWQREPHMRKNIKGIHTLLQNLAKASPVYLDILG

BaF3 [4] = assay: Inhibition of LMNA fused TRKA V573M mutant (unknown origin) transfected in mouse BAF3 cells assessed as growth inhibition after 72 hrs by CCK8 assay; type: cell-based; settings: Homo sapiens
BaF3 [5] = assay: Inhibition of LMNA fused TRKA G667S mutant (unknown origin) transfected in mouse BAF3 cells assessed as growth inhibition after 72 hrs by CCK8 assay; type: cell-based; settings: Homo sapiens
[6] = biological target: T1, Mast/stem cell growth factor receptor Kit; assay: Inhibition of human KIT by Z-LYTE or ADP-Glo assay
Method in brief: (§2)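 Purified kinase proteins tested biochemically in Z'LYTE or ADP-Glo format.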

[7] = biological target: T2, Platelet-derived growth factor receptor beta; assay: Inhibition of human PDGFR beta by Z-LYTE or ADP-Glo assay; method in brief: as §2
[8] = Inhibition of LMNA fused TRKA V573M mutant (unknown origin) transfected in mouse BaF3 cells assessed as reduction in phosphorylation at Y490 residue after 2 hrs by Western blot analysis; settings: Homo sapiens, BaF3, 2 h
[9] = Antiproliferative activity against human KM-12-LUC cells harboring […] fused TRKA assessed as growth inhibition after 72 hrs by CCK8 assay; type: functional; settings: KM12-Luc
Method in brief: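 KM-12-LUC cells seeded at 3 × 10⁴ cells/mL, incubated overnight at 37 °C, 5% CO₂, then medium replaced with fresh medium containing a range of compound concentrations for 72 h; viability read by CCK-8 absorbance at 450 nm, normalized to DMSO control, GI₅₀ from curve fitting.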

[10] = Tmax in mouse at 10 mg/kg, po; type: ADME, organism-based; settings: in vivo
Method in brief: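 Single-dose PK in mice, Sprague Dawley rats and beagle dogs, given i.v. (1 mg/kg) or p.o. (10 mg/kg mice and rats; 5 mg/kg dogs). AUC0-t, T1/2, Tmax and oral bioavailability (F) derived from plasma profiles.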

[11] = Apparent volume of distribution in mouse at 1 mg/kg, iv; type: ADME, organism-based; settings: in vivo, read-out: Vz
[12] = Apparent clearance in mouse at 10 mg/kg, po; type: ADME, organism-based; settings: in vivo, read-out: CLz/F (converted)
[13] = Cmax in mouse at 1 mg/kg, iv; type: ADME, organism-based; parameters: route intravenous, dose 1 mg/kg; settings: in vivo
[14] = Cmax in mouse at 10 mg/kg, po; type: ADME, organism-based; parameters: route oral, dose 10 mg/kg; settings: in vivo
[15] = Half life in Sprague-Dawley rat at 10 mg/kg, po; type: ADME, organism-based; settings: in vivo
[16] = Apparent clearance in Sprague-Dawley rat at 1 mg/kg, iv; type: ADME, organism-based; settings: in vivo
[17] = Cmax in Sprague-Dawley rat at 1 mg/kg, iv; type: ADME, organism-based; parameters: route intravenous, dose 1 mg/kg; settings: in vivo
[18] = AUC (0 to t) in Beagle dog at 5 mg/kg, po; type: ADME, organism-based, Canis lupus familiaris; parameters: dose 5 mg/kg; settings: in vivo
Method in brief: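 Intravenous and oral arms were run in parallel in each species (mice, Sprague Dawley rats, beagle dogs). Exposure is reported as AUC0-t in ng/mL·h.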

[19] = Apparent volume of distribution in Beagle dog at 5 mg/kg, po; type: ADME, organism-based, Canis lupus familiaris; settings: in vivo
[20] = Apparent clearance in Beagle dog at 1 mg/kg, iv; type: ADME, organism-based, Canis lupus familiaris; settings: in vivo
BaF3 [21] = assay: Antitumor activity against mouse BAF3 cells harboring TEL fused TRKA allografted in nude mouse assessed as tumor growth inhibition at 80 mg/kg, po administered once daily for 10 days relative to control; type: functional; settings: 240 h, time 10 day, read-out: TGI
Method in brief: (§3)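 Nu/nu mice given 1 million BaF3 cells (TEL-TRKA, TEL-TRKB, TEL-TRKC, LMNA-TRKA-F589L or LMNA-TRKA-G667S) in DMEM, 1:1 with matrigel, injected subcutaneously into the right flank; oral gavage began at 200–400 mm³, 5 mice per group, compound in 0.5% methylcellulose/0.4% Tween 80 in ddH₂O, 10 days; tumor volume [(W²×L)/2] and body weight recorded daily; TGI versus vehicle.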

BaF3 [22] = assay: Antitumor activity against mouse BAF3 cells harboring LMNA fused TRKA-G667S mutant allografted in nude mouse assessed as tumor growth inhibition at 80 mg/kg, po administered twice daily for 10 days relative to control; type: functional; settings: 240 h, time 10 day, read-out: TGI; method in brief: as §3
BaF3 [23] = assay: Antitumor activity against mouse BAF3 cells harboring TEL fused TRKA allografted in nude mouse assessed as tumor growth inhibition at 40 mg/kg, po administered once daily for 10 days relative to control; type: functional; settings: 240 h, time 10 day, read-out: TGI; method in brief: as §3
BaF3 [24] = assay: Antitumor activity against mouse BAF3 cells harboring TEL fused TRKB allografted in nude mouse assessed as tumor growth inhibition at 40 mg/kg, po administered once daily for 10 days relative to control; type: functional; settings: 240 h, time 10 day, read-out: TGI; method in brief: as §3
[25] = Toxicity in mouse xenografted with human […] cells assessed as effect on body weight at 40 to 80 mg/kg, po administered once daily for 10 days; type: organism-based; settings: in vivo, 240 h, dose 40-80 mg/kg/day, time 10 day
Method in brief: (§4)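 nu/nu mice were given subcutaneous right-flank implants in 1:1 DMEM/matrigel: 1 million BaF3 fusion cells or 5 million KM-12-LUC cells. Oral gavage started at 150–200 mm3 (xenograft) or 200–400 mm3 (allograft). Dosing used 40 or 80 mg/kg in HKI vehicle (0.5% methylcellulose/0.4% Tween 80 in ddH2O), with 5 mice per group. Body weight was recorded daily and behaviour observed.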

[26] = Toxicity in mouse xenografted with mouse BAF3 cells harboring TEL fused TRKB assessed as effect on animals behaviour at 40 to 80 mg/kg, po administered once daily for 10 days; type: organism-based; settings: in vivo, 240 h, dose 40-80 mg/kg/day, time 10 day; method in brief: as §4
[27] = Toxicity in mouse xenografted with mouse BAF3 cells harboring TEL fused TRKC assessed as effect on animals behaviour at 40 to 80 mg/kg, po administered once daily for 10 days; type: organism-based; settings: in vivo, 240 h, dose 40-80 mg/kg/day, time 10 day; method in brief: as §4
[28] = Toxicity in mouse xenografted with mouse BAF3 cells harboring […] TRKA-G667S mutant assessed as effect on abnormal behaviour at 40 to 80 mg/kg, po administered twice daily for 10 days; type: organism-based; settings: in vivo, 240 h, dose 40-80 mg/kg, time 10 day; method in brief: as §4
[29] = Toxicity in mouse xenografted with human […] cells assessed as effect on abnormal behaviour at 40 to 80 mg/kg, po administered once daily for 10 days; type: organism-based; settings: in vivo, 240 h, dose 40-80 mg/kg/day, time 10 day; method in brief: as §4

Cc1nc(NC(=O)CN2CCN(C)CC2)sc1-c1ccc2c(/C=C/c3ccccn3)n[nH]c2c1
GI50 [1]: 923 nM | GI50 [2]: 1.4 nM | GI50 [3]: 8.2 nM | GI50 (BaF3 [4]): 3 nM | GI50 (BaF3 [5]): 2 nM | IC50 [6]: 2170 nM | IC50 [7]: 95.7 nM | EC50 [8]: 13 nM | GI50 [9]: 2 nM | Tmax [10]: 1.5 h | Vd [11]: 4.93 L/kg | CL/F [12]: 108 mL/min/kg | Cmax [13]: 1110 ng/mL | Cmax [14]: 258 ng/mL | t1/2 [15]: 2.5 h | CLz/F [16]: 41.35 mL/min/kg | Cmax [17]: 363 ng/mL | AUC(0-t) [18]: 464 ng·h/mL | Vz [19]: 149.26 L/kg | CLz/F [20]: 47.68 mL/min/kg | inhibition in vivo at 80 mg/kg/day (BaF3 [21]): 67.5% | inhibition in vivo at 80 mg/kg (BaF3 [22]): 89.1% | inhibition in vivo at 40 mg/kg/day (BaF3 [23]): 52.2% | inhibition in vivo at 40 mg/kg/day (BaF3 [24]): 83.1% | Activity [25]: Non-Toxic | Activity [26]: Non-Toxic | Activity [27]: Non-Toxic | Activity [28]: Non-Toxic | Activity [29]: Non-Toxic
